Results reported in article PMC12799515 (Journal of Orthopaedic Translation, 2025).

What was measured:
inTPCs [1] = experiment: Cell viability; format: cell-based, C57BL/6 J mice; settings: 1 μM CCCP or 5 μM CsA, 48 h
Method in brief: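 Mouse tendon cells (passage 3–4) were seeded in 96-well plates and exposed to test compound at varying concentrations (0, 0.1, 0.5, 1, 5, 10 μM for the inhibitor) for 48 h. They were then incubated with 10% CCK-8 at 37 °C for 1 h, and absorbance was read at 450 nm to calculate viability.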

inTPCs [2] = experiment: Apoptosis; format: cell-based, C57BL/6 J mice; settings: 1 μM CCCP or 5 μM CsA
[3] = system: mitophagy-related genes Pink1, Prkn, LC3b, p62 in inTPCs; experiment: qRT–PCR of mitophagy-related genes in inTPCs; format: cell-based, C57BL/6 J mice; settings: 1 μM CCCP or 5 μM CsA, three stimulation cycles in ODM, vs vehicle
Method in brief: (§1)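 Mouse tendon cells (passage 3–4) received three 4-day cycles: 2 days of ODM containing test compound or equal-volume solvent, then 2 days of plain ODM. Transcripts were measured by SYBR Green qRT–PCR, normalised to Gapdh, with relative expression calculated by the 2−ΔΔCt method.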

[4] = system: osteogenic-related genes Ocn, Runx2, Alpl in inTPCs; experiment: qRT–PCR of osteogenic-related genes in inTPCs; format: cell-based, C57BL/6 J mice; settings: 1 μM CCCP or 5 μM CsA, three stimulation cycles in ODM, vs vehicle
Method in brief: as §1

[5] = system: PINK1, Parkin, LC3BⅡ, p62 in inTPCs; experiment: Western blotting of mitophagy-related proteins in inTPCs; format: cell-based, C57BL/6 J mice
Method in brief: (§2)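 Mouse tendon cells were treated in one of two ways: three 4-day cycles (2 days ODM with test compound or solvent, then 2 days plain ODM), or 2 days of osteogenic induction with 100 nM Slc25a4 siRNA (RNAiMAX) ±1 μM test compound added on day 2. Proteins were extracted in RIPA with protease/phosphatase inhibitors, heated to 100 °C for 10 min, separated by SDS-PAGE, transferred to PVDF, blocked with 5% milk and detected by ECL. Bands were quantified by densitometry.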

[6] = system: OCN, RUNX2, ALP in inTPCs; experiment: Western blotting of osteogenic-related proteins in inTPCs; format: cell-based, C57BL/6 J mice; settings: for protein expression of OCN, RUNX2, ALP: 1 μM CCCP or 5 μM CsA, three stimulation cycles in ODM, vs vehicle
Method in brief: as §2

ANT1 in inTPCs = experiment: ANT1/Slc25a4 expression in inTPCs; format: cell-based, C57BL/6 J mice; settings: two days osteogenic induction, 1 μM CCCP
Method in brief: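 Mouse tendon cells under 2 days of osteogenic induction were transfected with 100 nM Slc25a4 siRNA or control siRNA (RNAiMAX) for 2 days, with 1 μM test compound added on day 2. ANT1 protein was measured by western blot (RIPA lysis with protease/phosphatase inhibitors, 100 °C 10 min, SDS-PAGE, PVDF, 5% milk block, ECL, band densitometry). Slc25a4 mRNA was measured by SYBR qRT–PCR against Gapdh (2−ΔΔCt).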

inTPCs [7] = experiment: ALP and ARS staining of inTPCs; format: cell-based, C57BL/6 J mice; settings: 1 μM CCCP or 5 μM CsA, vs vehicle; for ARS staining: four stimulation cycles; for ALP staining: three stimulation cycles
Method in brief: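 Mouse tendon cells were digested with collagenase, grown in low-glucose DMEM/15% FBS and used at passage 3–4. Each cycle was 2 days of ODM (high-glucose DMEM, 10−8 M dexamethasone, 50 μg/mL vitamin C, 10 mM β-glycerol phosphate, 10% FBS) with test compound or solvent, then 2 days of plain ODM. ALP: 3 cycles, 4% PFA 30 min, BCIP/NBT stain. ARS: 4 cycles, kit fixative 20 min. Positive ratio quantified by image analysis.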

mitophagy = settings: cited from earlier work
[8] = no reference given; cited from earlier work
[9] = 1 μM CCCP or 5 μM CsA, three stimulation cycles in ODM, vs vehicle
[10] = two days osteogenic induction, 100 nM si-Slc25a4 two days, or 1 μM CCCP

Row | Compound | gene expression of Pink1, Prkn, LC3b [3] | p62 gene expression [3] | gene expression of Ocn, Runx2, Alpl [4] | p62 protein expression [5, 9] | protein expression of PINK1, Parkin, LC3BⅡ [5, 9] | protein expression of OCN, RUNX2, ALP [6] | ARS staining (inTPCs [7]) | ALP staining (inTPCs [7]) | toxicity of ANT1 inhibitors [8] | also measured
1 | N#CC(C#N)=NNc1cccc(Cl)c1 [CCCP, carbonyl cyanide 3-chlorophenylhydrazone] | increased | suppressed | increased | p62 suppression | upregulated | upregulated | increased | increased | – | cell viability (poisoning) (inTPCs [1]): did not cause poisoning; apoptosis (inTPCs [2]): did not cause poisoning (Fig. 3A and B) or apoptosis; p62 protein expression [5, 10]: suppressed; protein expression of PINK1, Parkin, LC3BⅡ [5, 10]: promoted; protein expression of RUNX2, ALP [6, 10]: promoted; ANT1 protein expression (ANT1 in inTPCs): did not affect ANT1 expression
2 | cyclosporin A [CsA] | suppressed | promoted | suppressed | p62 accumulation | downregulated | downregulated | reduced | reduced | – | –
3 | OC1c2cc3ccc4cccc5ccc(c2C2OC2C1O)c3c45 (stereo not shown) [benzo(a)pyrene-7,8-dihydrodiol-9, 10-epoxide] | – | – | – | – | – | – | – | – | – | mitophagy (mitophagy): suppressed
4 | CO[C@H](C/C=C\C=C\CC/C=C/C[C@H](C)/C=C/C(=C\C(=O)O)CC(=O)O)/C(C)=C\C=C(/C)C(=O)O [BKA, bongkrekic acid] | – | – | – | – | – | – | – | – | toxic agents unsuitable for clinical use | –
5 | C=C1[C@@H]2CC[C@H]3[C@]4(C)C[C@H](O[C@@H]5O[C@H](CO)[C@@H](OS(=O)(=O)O)[C@H](OS(=O)(=O)O)[C@H]5OC(=O)CC(C)C)CC(C(=O)O)(C(=O)O)[C@H]4CC[C@]3(C2)[C@H]1O [CATR, carboxyatractyloside] | – | – | – | – | – | – | – | – | toxic agents unsuitable for clinical use | –
